Calls of active or inactive are those of the source. The rule behind the calls is not given here.
Tests used:
[1] = Selectivity index, ratio of CC50 for human H9 cells to EC50 for HIV1 3B; type: toxicity, cell-based
In short: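 SI = CC50/EC50 in H9 cells. Toxicity by XTT on mock-infected H9 cultures set up identically to the HIV-1 IIIB infection wells (same drug concentrations, media changes days 1 and 4, 6-day culture).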

H9 = experiment: Cytotoxicity against human H9 cells after 6 days by XTT assay; type: cell-based; conditions: h9, 144 h
In short: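 Mock-infected H9 human T cells (3 × 10⁵ cells/mL in RPMI 1640 with 10% fetal calf serum and L-glutamine, 37 °C, 5% CO₂) exposed to samples diluted from 10 mg/mL DMSO master stocks (screening at 100, 20, 4, 0.8 µg/mL). Media replaced on days 1 and 4, assay ended day 6. Viability by XTT, 50% cytotoxic concentration taken. Mean of three independent assays.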

[2] = system: Human immunodeficiency virus 1; experiment: Antiviral activity against HIV1 3B infected in human H9 cells assessed as inhibition of viral replication after 6 days by p24 antigen based assay; type: functional, organism-based
In short: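 H9 cells (3 × 10⁵ cells/mL) infected with HIV-1 IIIB, 125 TCID₅₀ per well, with drug diluted from 10 mg/mL DMSO master stocks; screening at 100, 20, 4, 0.8 µg/mL, with further dilutions for actives. Media replaced on days 1 and 4; supernatant p24 antigen capture on day 6. Run alongside AZT control; averages of three independent assays.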

[3] = system: Human immunodeficiency virus 1; experiment: Antiviral activity against HIV1 with reverse transcriptase A17 (K103N, Y181C) mutant infected in human MT2 cells assessed as inhibition of p24 antigen production after 4 days by ELISA; type: functional, organism-based; conditions: Human immunodeficiency virus 1, MT2, 96 h
In short: (§1)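 Drug-resistant HIV-1 strains (Panacos) at MOI 0.001 TCID₅₀/cell, mixed with compound dilutions in RPMI 1640/10% FBS and cells at 6×10⁵ cells/mL, 37 °C. Compound-containing fresh medium added on day 2; supernatant p24 ELISA on day 4. Averages of three independent assays.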

[4] = system: Human immunodeficiency virus 1; experiment: Resistant fold, ratio of EC50 for HIV1 with reverse transcriptase A17 (K103N, Y181C) mutant to EC50 for wild type HIV1 3B; type: functional
[5] = system: Human immunodeficiency virus 1; experiment: Antiviral activity against wild type HIV1 3B infected in human MT2 cells assessed as inhibition of p24 antigen production after 4 days by ELISA; type: functional, organism-based; conditions: Human immunodeficiency virus 1, 3B, MT2, 96 h
In short: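 1 × 10⁴ MT-2 cells infected with HIV-1 IIIB (100 TCID₅₀) in RPMI 1640/10% FBS with graded compound overnight, then compound-free medium. Day-4 supernatants lysed in Triton X-100 and p24 measured by sandwich ELISA (HIVIG capture, anti-p24 mAb, TMB, A450) against a recombinant p24 standard curve. Triplicates; EC50 from percent inhibition via median-effect analysis.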

[6] = biological target: Human immunodeficiency virus type 1 reverse transcriptase (Human immunodeficiency virus 1) (UniProt Q72547); experiment: Inhibition of HIV1 DH012 reverse transcriptase
In short: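 Reverse transcriptase activity of primary isolate HIV-1 DH012 measured with a colorimetric HIV-1 RT kit following the manufacturer's protocol, in the presence of various compound concentrations. The kit reads RNA-dependent DNA polymerase activity.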

[7] = system: Human immunodeficiency virus 1; experiment: Antiviral activity against HIV1 with reverse transcriptase 6005MR mutant infected in human MT2 cells assessed as inhibition of p24 antigen production after 4 days by ELISA; type: functional, organism-based; conditions: Human immunodeficiency virus 1, MT2, 96 h; in short: as §1
[8] = system: Human immunodeficiency virus 1; experiment: Antiviral activity against HIV1 with reverse transcriptase 8605MR mutant infected in human MT2 cells assessed as inhibition of p24 antigen production after 4 days by ELISA; type: functional, organism-based; conditions: Human immunodeficiency virus 1, MT2, 96 h; in short: as §1
[9] = system: Human immunodeficiency virus 1; experiment: Antiviral activity against HIV1 with reverse transcriptase Y181C mutant infected in human MT2 cells assessed as inhibition of p24 antigen production after 4 days by ELISA; type: functional, organism-based; conditions: Human immunodeficiency virus 1, MT2, 96 h; in short: as §1
[10] = Human immunodeficiency virus 1, 3B, H9, 144 h, read-out: EC50

Row | SMILES | Ratio CC50/EC50 [1] | CC50 (H9) | EC50 [2, 10] | further results
1 | Cc1cc(Br)cc(C)c1Oc1cc(Nc2ccc(C#N)cc2)c([N+](=O)[O-])cc1[N+](=O)[O-] | > 301 | > 51.8 µM | 0.172 µM | 
2 | Cc1cc(Br)cc(C)c1Oc1cc(Nc2ccc([N+](=O)[O-])cc2)c([N+](=O)[O-])cc1[N+](=O)[O-] | > 1 | > 49.7 µM | > 49.7 µM | 
3 | Cc1cc(C#N)cc(C)c1Oc1ccc([N+](=O)[O-])c(Nc2ccc(C#N)cc2)c1 | > 313 | > 65.1 µM | 0.208 µM | 
4 | Cc1cc(C=O)cc(C)c1Oc1cc(Nc2ccc(C#N)cc2)c([N+](=O)[O-])cc1[N+](=O)[O-] | 38 | 57.9 µM | 1.53 µM | 
5 | Cc1ccc(Nc2cc(Oc3c(C)cc(Br)cc3C)c([N+](=O)[O-])cc2[N+](=O)[O-])cc1 | 12 | 53 µM | 4.31 µM | 
6 | Cc1cccc(C)c1Oc1ccc([N+](=O)[O-])c(Nc2ccc(C#N)cc2)c1 | 22 | 69.6 µM | 3.15 µM | 
7 | Cc1cc(C#N)cc(C)c1Oc1nc(Nc2ccc(C#N)cc2)nc(N)c1Br [ETRAVIRINE] |  |  |  | EC50 [3]: 0.575 µM; Ratio EC50 [4]: 9.9; EC50 [5]: 0.058 µM
8 | Cc1cc(C#N)cc(C)c1Oc1cc(Nc2ccc(C#N)cc2)c(N)cc1N | 1698 | 51 µM | 0.03 µM | Activity [6]: Active; EC50 [7]: 0.033 µM; EC50 [8]: 0.138 µM; EC50 [3]: 1.24 µM; Ratio EC50 [4]: 73.3; EC50 [9]: 1.73 µM; EC50 [5]: 0.065 µM
9 | Cc1cc(C#N)cc(C)c1Oc1cc(Nc2ccc(C#N)cc2)c([N+](=O)[O-])cc1[N+](=O)[O-] | > 14 | > 58.3 µM | 4.19 µM | 
10 | Cc1cn([C@H]2C[C@H](N=[N+]=[N-])[C@@H](CO)O2)c(=O)[nH]c1=O [ZIDOVUDINE] | 36019 | 1870 µM | 0.052 µM | 
11 | Cc1cc(C)c(Oc2cc(Nc3ccc(C#N)cc3)c(N)cc2[N+](=O)[O-])c(C)c1 | 520 | 32.2 µM | 0.062 µM | 
12 | COc1ccc(Nc2cc(Oc3c(C)cccc3C)c([N+](=O)[O-])cc2[N+](=O)[O-])cc1 | > 16 | > 61.1 µM | 3.84 µM | 
13 | Cc1cc(C)c(Oc2cc(Nc3ccc(C#N)cc3)c([N+](=O)[O-])cc2[N+](=O)[O-])c(C)c1 | > 214 | > 59.8 µM | 0.28 µM | 
14 | Cc1cc(Br)cc(C)c1Oc1cc(Nc2ccc(C#N)cc2)c(N)cc1[N+](=O)[O-] | 2842 |  | 0.016 µM | EC50 [7]: 0.007 µM; EC50 [8]: 0.02 µM; EC50 [3]: 0.254 µM; Ratio EC50 [4]: 20.3; CC50 (H9; 144 h): 45.5 µM; EC50 [9]: 1.3 µM; EC50 [5]: 0.008 µM
15 | Cc1cc(C=O)cc(C)c1Oc1ccc([N+](=O)[O-])c(Nc2ccc(C#N)cc2)c1 | 6 | 14.2 µM | 2.19 µM | 
16 | Cc1cc(C)c(Oc2ccc(N)c(Nc3ccc(C#N)cc3)c2)c(C)c1 | 699 | 51 µM | 0.073 µM | 
17 | Cc1cc(Br)cc(C)c1Oc1cc(Nc2ccc(C#N)cc2)c(N)cc1[N+](=O)[O-].Cl | 3035 |  |  | EC50 ([2]; h9, read-out: EC50): 0.012 µM
18 | Cc1cc(C#N)cc(C)c1Oc1ccc(N)c(Nc2ccc(C#N)cc2)c1 | 711 | 49.8 µM | 0.07 µM | 
19 | Cc1cccc(C)c1Oc1cc(Nc2ccc(C#N)cc2)c([N+](=O)[O-])cc1[N+](=O)[O-] | > 113 | > 61.9 µM | 0.545 µM | 
20 | Cc1ccnc2c1NC(=O)c1cccnc1N2C1CC1 [NEVIRAPINE] |  |  |  | EC50 [7]: > 3.7 µM; EC50 [8]: > 3.7 µM; EC50 [3]: > 3.7 µM; EC50 [9]: > 3.7 µM; EC50 [5]: 0.053 µM
21 | COc1ccc(Nc2cc(Oc3c(C)cc(Br)cc3C)c([N+](=O)[O-])cc2[N+](=O)[O-])cc1 | 14 | 51.2 µM | 3.63 µM | 
22 | Cc1cc(C)c(Oc2cc(Nc3ccc(C#N)cc3)c(N)cc2N)c(C)c1 | 714 | 50 µM | 0.07 µM | 
23 | Cc1cc(Br)cc(C)c1Oc1ccc([N+](=O)[O-])c(Nc2ccc(C#N)cc2)c1 | > 180 | > 57.1 µM | 0.317 µM | 
24 | Cc1cc(Br)cc(C)c1Oc1cc(Nc2ccc(Cl)cc2)c([N+](=O)[O-])cc1[N+](=O)[O-] |  |  |  | EC50 ([2]; h9): Not Active
25 | Cc1cc(C)c(Oc2ccc([N+](=O)[O-])c(Nc3ccc(C#N)cc3)c2)c(C)c1 | > 1000 | > 67 µM | 0.067 µM | 
26 | Cc1cccc(C)c1Oc1cc(Nc2ccc(C#N)cc2)c(N)cc1N | 16 | 53.2 µM | 3.23 µM | 
27 | COc1ccc(Nc2cc(Oc3c(C)cc(C)cc3C)c([N+](=O)[O-])cc2[N+](=O)[O-])cc1 | > 20 | > 59.1 µM | 2.99 µM | 
28 | Cc1cc(C#N)cc(C)c1Oc1cc(Nc2ccc(C#N)cc2)c(N)cc1[N+](=O)[O-] | 20887 | 62.7 µM | 0.003 µM | Activity [6]: Active; EC50 [7]: 0.005 µM; EC50 [8]: 0.005 µM; EC50 [3]: 0.231 µM; Ratio EC50 [4]: 18.9; EC50 [9]: 0.504 µM; EC50 [5]: 0.005 µM
29 | Cc1cc(Br)cc(C)c1Oc1ccc(N)c(Nc2ccc(C#N)cc2)c1 | 949 | 44.6 µM | 0.047 µM | 
30 | Cc1cc(Br)cc(C)c1Oc1cc(Nc2ccc(C#N)cc2)c(N)cc1N | 238 | 38.4 µM | 0.161 µM | 
